Experimental data taken from ChEMBL document CHEMBL3868603, “Synthesis and evaluation of naphthyl bearing 1,2,3-triazole analogs as antiplasmodial agents, cytotoxicity and docking studies” (Bioorg Med Chem, 2017).

Legend:
Plasmodium falciparum [1] = experiment: Antiplasmodial activity against pyrimethamine-sensitive Plasmodium falciparum 3D7 infected in human erythrocytes incubated for 50 hrs by SYBR green 1 dye based fluorescence assay; type: functional, cell-based; details: 3D7, 50 h
Procedure, shortened: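 Parasites cultured in RPMI 1640 with 10% human serum, erythrocytes at 2% haematocrit, 37°C, 5% O2/5% CO2/90% N2; sorbitol-synchronized rings. DMSO stocks serially 2-fold diluted; 1% ring-infected erythrocytes at 4% haematocrit, 50 h. SYBR Green 1 lysis buffer, fluorescence Ex 485/Em 530; chloroquine (500 nM) background subtracted, normalized to DMSO (0.05%), nonlinear regression IC50; two independent experiments in duplicate.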

[2] = Cytotoxicity against HEK293 cells assessed as decrease in cell viability at 100 uM after 48 hrs by MTT assay; type: toxicity, cell-based; details: human, hek293, 48 h
Procedure, shortened: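 HEK-293 in MEM with 10% FBS, seeded 10,000 cells/well, 24 h at 37°C, 5% CO2; treated 1–100 µM in triplicate with DMSO control and doxorubicin reference, 48 h. MTT added 1 h, dried, DMSO dissolved, absorbance 562 nm; IC50 as 50% absorbance reduction versus control, mean ± SD of three independent experiments.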

Plasmodium falciparum [3] = experiment: Antiplasmodial activity against pyrimethamine-resistant Plasmodium falciparum Dd2 infected in human erythrocytes incubated for 50 hrs by SYBR green 1 dye based fluorescence assay; type: functional, cell-based; details: Dd2, 50 h
Procedure, shortened: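 Ring-stage sorbitol-synchronised parasites in RPMI 1640 with 10% human serum, 1% ring parasitaemia, 2% final haematocrit; compounds from DMSO stocks in 2-fold serial dilution; 37°C, 5% O2/5% CO2/90% N2, 50 h; lysis buffer with SYBR Green 1, fluorescence Ex 485/Em 530; chloroquine (500 nM) background subtracted, normalised to DMSO (0.05%) wells; nonlinear regression IC50; two independent experiments in duplicate.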

Plasmodium falciparum [4] = experiment: Potency index, ratio of pyrimethamine IC50 to compound IC50 for pyrimethamine-resistant Plasmodium falciparum Dd2 infected in human erythrocytes; type: functional
Plasmodium falciparum [5] = experiment: Inhibition of trophozoite stage of Plasmodium falciparum DHFR assessed as reduction in NADPH depletion at 25 uM incubated for 30 mins followed by NADPH addition measured for 30 mins at 15 secs interval by UV/Vis spectrophotometric analysis
Procedure, shortened: (§1)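 Soluble extract from saponin-isolated trophozoites (culture at 15-16% parasitaemia), freeze-thaw, sonication, centrifugation; protein by Bradford. 500 µg extract in 1 ml assay buffer with inhibitor or 0.05% DMSO, 30 min room temperature, spun to remove precipitate; 60 µM NADPH and 50 µM DHA added, A340 decrease read every 15 s for 30 min; slope by linear regression as percent of control, representative experiment.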

Plasmodium falciparum [6] = experiment: Inhibition of trophozoite stage of Plasmodium falciparum DHFR assessed as reduction in NADPH depletion at 50 uM incubated for 30 mins followed by NADPH addition measured for 30 mins at 15 secs interval by UV/Vis spectrophotometric analysis; procedure, shortened: as §1

Structure (SMILES) | IC50 (Plasmodium falciparum [1]) | Activity [2] | IC50 (Plasmodium falciparum [3]) | Ratio IC50 (Plasmodium falciparum [4]) | inhibition (Plasmodium falciparum [5]) | inhibition (Plasmodium falciparum [6])
Brc1ccc2cc(OCc3cn(C4CCCC4)nn3)ccc2c1 | 27.3 µM | Non-Toxic |  |  |  | 
CCCn1cc(COc2ccc3cc(Br)ccc3c2)nn1 | 22.1 µM | Non-Toxic | 36.9 µM |  |  | 
O=[N+]([O-])c1ccc(Cn2cc(COc3ccc4cc(Br)ccc4c3)nn2)cc1 | 14.7 µM | Non-Toxic | 13.6 µM | 3 |  | 
O=C(O)CC[C@H](NC(=O)c1ccc(-n2cc(COc3ccc4cc(Br)ccc4c3)nn2)cc1)C(=O)O | 41.5 µM | Non-Toxic |  |  |  | 
CC(C)Cn1cc(COc2ccc3cc(Br)ccc3c2)nn1 | 19.6 µM | Non-Toxic | 31 µM | 3 | 41% | 
CC(C)n1cc(COc2ccc3cc(Br)ccc3c2)nn1 | 21 µM | Non-Toxic | 24 µM | 3 |  | 
O=[N+]([O-])c1ccc(Cn2cc(COc3ccc4ccccc4c3)nn2)cc1 | 39.6 µM | Non-Toxic | 41.6 µM |  |  | 
CCc1nc(N)nc(N)c1-c1ccc(Cl)cc1 [PYRIMETHAMINE] | 0.047 µM |  | 34 µM |  |  | 25%
C=CCn1cc(COc2ccc3cc(Br)ccc3c2)nn1 | 21.2 µM | Non-Toxic |  |  | 13% | 
c1ccc2cc(OCc3cn(C4CCCC4)nn3)ccc2c1 | 39 µM | Non-Toxic |  |  |  | 
CCn1cc(COc2ccc3cc(Br)ccc3c2)nn1 | 23.6 µM | Non-Toxic | 34.2 µM |  |  | 

Now from value to compound, other results behind:

IC50 (Plasmodium falciparum [1]) | Structure (SMILES) | Activity [2] | IC50 (Plasmodium falciparum [3]) | Ratio IC50 (Plasmodium falciparum [4]) | inhibition (Plasmodium falciparum [5]) | inhibition (Plasmodium falciparum [6])
48.6 µM | C=CCn1cc(COc2ccc3ccccc3c2)nn1 | Non-Toxic |  |  |  | 
97.5 µM | CCn1cc(COc2ccc3ccccc3c2)nn1 | Non-Toxic |  |  |  | 
61.5 µM | CC(C)Cn1cc(COc2ccc3ccccc3c2)nn1 | Non-Toxic |  |  |  | 
46.5 µM | CCCCCn1cc(COc2ccc3ccccc3c2)nn1 | Non-Toxic |  |  |  | 
54.5 µM | CCCn1cc(COc2ccc3ccccc3c2)nn1 | Non-Toxic |  |  |  | 
43.5 µM | CC(C)n1cc(COc2ccc3ccccc3c2)nn1 | Non-Toxic |  |  |  | 
80 µM | c1ccc2cc(OCc3cn(CCN4CCOCC4)nn3)ccc2c1 | Non-Toxic |  |  |  | 
26.2 µM | CCCCCn1cc(COc2ccc3cc(Br)ccc3c2)nn1 | Non-Toxic |  |  |  | 
